Laboratory results: ChEMBL document CHEMBL4196032, “Conformational mimetics of the α-methyl chalcone TUB091 binding tubulin: Design, synthesis and antiproliferative activity” (Eur J Med Chem, 2018)
Calls of active or inactive are those of the source. The rule behind the calls is not given here.

The compounds below were run against Tubulin (Homo sapiens) (UniProt P68371+Q9H4B7+P0DPH7+P68366+Q13509+Q71U36+P04350+Q3ZCM7+P07437+P68363+Q9BQE3+Q6PEY2+Q13885+Q9BVA1+Q9BUF5) (assay: Inhibition of tubulin polymerization in human HeLa cells assessed as reduction in mitotic spindle formation by measuring aberrant multipolar spindle formation at 0.1 to 0.3 uM after 24 hrs by Hoechst 33342 staining based immunofluorescence microscopic method). Settings: not given.
Assay type: cell-based
In short: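 HeLa seeded overnight on poly-L-lysine-coated slides, treated 24 h with compound or 0.1% DMSO. Fixed, permeabilized, stained with anti-β-tubulin (2 µg/ml) then Alexa Fluor 555 anti-mouse (4 µg/ml); nuclei with Hoechst 33342 (2 µg/ml); spindles imaged by fluorescence microscopy.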
In the case of `COc1ccc2c(c1N)CCC(C(=O)c1ccc(OC)c(OC)c1OC)C2` (racemic), the inhibition is reported as “Active”.

These compounds were tested on CCRF-CEM (assay: Antiproliferative activity against human CEM cells). Settings: not given.
Assay type: functional, cell-based
In short: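 Suspension cells seeded at 60,000 cells/well in 96-well plates together with a range of compound concentrations. Grown 96 h, then counted by Coulter counter. IC50 taken as the concentration reducing proliferation by 50%.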
`COc1ccc(/C=C(\C)C(=O)c2cc(OC)c3c(c2)OCO3)cc1N` showed an IC50 of 1 nM.

Species on record: Bos taurus
Test: Inhibition of R-PT binding to calf brain tubulin after 30 mins by fluorescence assay
Settings: not given
In short: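 Competition assay: 0.2 µM R-PT premixed with 0.2 µM calf brain tubulin in GAB buffer, ligand at 0–70 µM; 30 min at 25 °C, fluorescence read at 456 nm (ex 374 nm). Binding constants derived from competition data; racemates tested.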
Compound `COc1ccc2c(c1N)CCC(C(=O)c1ccc(OC)c(OC)c1OC)C2` (racemic) has a Kb of 2.4 ×10⁶ /M.

The compounds below were run on HMEC-1 (assay: Antiproliferative activity against human HMEC1 cells after 4 days by coulter counting method). Settings: HMEC-1, 96 h.
Assay type: cell-based
In short: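 HMEC-1 seeded at 20,000 cells/well; 5-fold compound dilutions added after 24 h; 4 days proliferation, trypsinized, Coulter counted.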
Work on `COc1ccc2c(c1N)CCC(C(=O)c1ccc(OC)c(OC)c1OC)C2` (racemic) yielded an IC50 of 47 nM.
In the case of `COc1ccc(C(=O)C2CCc3c(ccc(OC)c3[N+](=O)[O-])C2)c(OC)c1OC` (racemic), the IC50 is reported as 5300 nM.
`COc1ccc2c(c1)CCC(C(=O)c1ccc(OC)c3c1OCO3)C2` (racemic) showed an IC50 of 38000 nM.
With `COc1ccc(C(=O)C2CCc3c(ccc(OC)c3N)C2)cc1OC` (racemic) the IC50 was 122000 nM.
`COc1ccc2c(c1)CCC(C(=O)c1ccc(OC)c(OC)c1)C2` (racemic) was tested, and the IC50 was greater than 250000 nM.
`COc1ccc2c(c1)CCC(C(=O)c1ccc(OC)c(OC)c1O)C2` (racemic) gave an IC50 of no less than 250000 nM.
Work on `COc1cc2c(cc1N)CC(C(=O)c1ccc(OC)c(OC)c1OC)CC2` (racemic) yielded an IC50 of 1300 nM.
`COc1cc2c(cc1[N+](=O)[O-])CC(C(=O)c1ccc(OC)c(OC)c1OC)CC2` (racemic) showed an IC50 of 199000 nM.
Work on `COc1ccc2c(c1)CCC(C(=O)c1ccc(OC)c(OC)c1OC)C2` (racemic) yielded an IC50 of 1200 nM.
`COc1ccc(/C=C\c2cc(OC)c(OC)c(OC)c2)cc1OP(=O)(O)O` [FOSBRETABULIN DISODIUM] was tested, and the IC50 was 2.9 nM.

These compounds were tested on L1210 (assay: Antiproliferative activity against mouse L1210 cells after 96 hrs by coulter counting method). Settings: L1210, 96 h.
Assay type: functional, cell-based
In short: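 Suspension cells (CEM, L1210) seeded at 60,000 cells/well together with graded compound concentrations; grown 96 h, then counted by Coulter counter. IC50 = concentration reducing cell proliferation by 50%.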
`COc1ccc(/C=C(\C)C(=O)c2cc(OC)c3c(c2)OCO3)cc1N` was tested, and the IC50 was 1 nM.
`COc1ccc2c(c1N)CCC(C(=O)c1ccc(OC)c(OC)c1OC)C2` (racemic) was tested, and the IC50 was 27 nM.
Work on `COc1ccc(C(=O)C2CCc3c(ccc(OC)c3[N+](=O)[O-])C2)c(OC)c1OC` (racemic) yielded an IC50 of 4200 nM.
`COc1ccc2c(c1)CCC(C(=O)c1ccc(OC)c3c1OCO3)C2` (racemic) showed an IC50 of 160000 nM.
In the case of `COc1ccc(C(=O)C2CCc3c(ccc(OC)c3N)C2)cc1OC` (racemic), the IC50 is reported as 52000 nM.
Compound `COc1ccc2c(c1)CCC(C(=O)c1ccc(OC)c(OC)c1)C2` (racemic) has an IC50 greater than 250000 nM.
For `COc1ccc2c(c1)CCC(C(=O)c1ccc(OC)c(OC)c1O)C2` (racemic), the IC50 was 75000 nM.
Work on `COc1cc2c(cc1N)CC(C(=O)c1ccc(OC)c(OC)c1OC)CC2` (racemic) yielded an IC50 of 860 nM.
Work on `COc1cc2c(cc1[N+](=O)[O-])CC(C(=O)c1ccc(OC)c(OC)c1OC)CC2` (racemic) yielded an IC50 greater than 250000 nM.
With `COc1ccc2c(c1)CCC(C(=O)c1ccc(OC)c(OC)c1OC)C2` (racemic) the IC50 was 240 nM.
In the case of `COc1ccc(/C=C\c2cc(OC)c(OC)c(OC)c2)cc1OP(=O)(O)O` [FOSBRETABULIN DISODIUM], the IC50 is reported as 2.1 nM.

What follows are compounds tested on HeLa (assay: Antiproliferative activity against human HeLa cells after 3 days by coulter counting method). Settings: 72 h.
Assay type: functional, cell-based
In short: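 HeLa seeded at 10,000 cells/well; various compound concentrations added 24 h later; after 3 days incubation cells trypsinized and counted by Coulter counter.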
Compound `COc1ccc2c(c1N)CCC(C(=O)c1ccc(OC)c(OC)c1OC)C2` (racemic) has an IC50 of 30 nM.
With `COc1ccc(C(=O)C2CCc3c(ccc(OC)c3[N+](=O)[O-])C2)c(OC)c1OC` (racemic) the IC50 was 810 nM.
`COc1ccc2c(c1)CCC(C(=O)c1ccc(OC)c3c1OCO3)C2` (racemic) was tested, and the IC50 was 88000 nM.
With `COc1ccc(C(=O)C2CCc3c(ccc(OC)c3N)C2)cc1OC` (racemic) the IC50 was 23000 nM.
With `COc1ccc2c(c1)CCC(C(=O)c1ccc(OC)c(OC)c1)C2` (racemic) the IC50 was greater than 250000 nM.
For `COc1ccc2c(c1)CCC(C(=O)c1ccc(OC)c(OC)c1O)C2` (racemic), the IC50 was 40000 nM.
Work on `COc1cc2c(cc1N)CC(C(=O)c1ccc(OC)c(OC)c1OC)CC2` (racemic) yielded an IC50 of 740 nM.
`COc1cc2c(cc1[N+](=O)[O-])CC(C(=O)c1ccc(OC)c(OC)c1OC)CC2` (racemic) was tested, and the IC50 was greater than 250000 nM.
With `COc1ccc2c(c1)CCC(C(=O)c1ccc(OC)c(OC)c1OC)C2` (racemic) the IC50 was 400 nM.
In the case of `COc1ccc(/C=C\c2cc(OC)c(OC)c(OC)c2)cc1OP(=O)(O)O` [FOSBRETABULIN DISODIUM], the IC50 is reported as 13 nM.

These compounds were tested on HeLa (assay: Cell cycle arrest in human HeLa cells assessed as accumulation at G2/M phase at 0.1 uM after 24 hrs by propidium iodide staining based flow cytometry). Settings: not given.
Assay type: functional
In short: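 HeLa in DMEM + 10% FBS, 125,000 cells/well; compound added after 24 h for 24 h. DNA stained with propidium iodide kit, analysed by flow cytometry within 3 h; debris/clumps gated out; sub-G1, G1, S, G2/M percentages from region markers.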
In the case of `COc1ccc2c(c1N)CCC(C(=O)c1ccc(OC)c(OC)c1OC)C2` (racemic), the Activity is reported as “Active”.

Species on record: Bos taurus
Test: Inhibition of calf brain tubulin polymerization at 30 uM measured for 6000 secs by spectrophotometric method
Settings: not given
In short: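 Calf brain tubulin, gel-filtered into GAB buffer (10 mM sodium phosphate, 1 mM EGTA, 25% glycerol, 0.1 mM GTP, pH 7.0) at 25 µM, degassed; compound at 30 µM. Assembly at 37 °C followed by absorbance at 350 nm up to 6000 s; DMSO and podophyllotoxin controls; normalized absorbance.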
`COc1ccc(/C=C(\C)C(=O)c2cc(OC)c3c(c2)OCO3)cc1N` was tested, and the inhibition was “Active”.
With `COc1cc([C@@H]2c3cc4c(cc3[C@H](O)[C@H]3COC(=O)[C@H]23)OCO4)cc(OC)c1OC` the inhibition was “Active”.
In the case of `COc1ccc2c(c1N)CCC(C(=O)c1ccc(OC)c(OC)c1OC)C2` (racemic), the inhibition is reported as “Active”.
`COc1ccc(C(=O)C2CCc3c(ccc(OC)c3[N+](=O)[O-])C2)c(OC)c1OC` (racemic) was tested, and the inhibition was “Active”.
In the case of `COc1ccc2c(c1)CCC(C(=O)c1ccc(OC)c(OC)c1)C2` (racemic), the inhibition is reported as “inactive”.
With `COc1ccc2c(c1)CCC(C(=O)c1ccc(OC)c(OC)c1OC)C2` (racemic) the inhibition was “Active”.

Each compound was assayed on HeLa (assay: Antiproliferative activity against human HeLa cells). Settings: not given.
Assay type: functional, cell-based
In short: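 Cervical carcinoma cells plated at 10,000 cells/well in 48-well plates. Varied concentrations added after 24 h, then 3 days of incubation. Cells trypsinized and Coulter-counted. IC50 is the concentration giving 50% reduction of proliferation.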
`COc1ccc(/C=C(\C)C(=O)c2cc(OC)c3c(c2)OCO3)cc1N` showed an IC50 of 3.9 nM.

What follows are compounds tested on CCRF-CEM (assay: Antiproliferative activity against human CEM cells after 96 hrs by coulter counting method). Settings: not given.
Assay type: functional, cell-based
In short: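 Suspension cells (CEM, L1210) seeded at 60,000 cells/well together with graded compound concentrations; grown 96 h, then counted by Coulter counter.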
`COc1ccc2c(c1N)CCC(C(=O)c1ccc(OC)c(OC)c1OC)C2` (racemic) showed an IC50 of 22 nM.
In the case of `COc1ccc(C(=O)C2CCc3c(ccc(OC)c3[N+](=O)[O-])C2)c(OC)c1OC` (racemic), the IC50 is reported as 860 nM.
Compound `COc1ccc2c(c1)CCC(C(=O)c1ccc(OC)c3c1OCO3)C2` (racemic) has an IC50 of 39000 nM.
Work on `COc1ccc(C(=O)C2CCc3c(ccc(OC)c3N)C2)cc1OC` (racemic) yielded an IC50 of 6300 nM.
For `COc1ccc2c(c1)CCC(C(=O)c1ccc(OC)c(OC)c1)C2` (racemic), the IC50 was 221000 nM.
`COc1ccc2c(c1)CCC(C(=O)c1ccc(OC)c(OC)c1O)C2` (racemic) showed an IC50 of 38000 nM.
With `COc1cc2c(cc1N)CC(C(=O)c1ccc(OC)c(OC)c1OC)CC2` (racemic) the IC50 was 480 nM.
Work on `COc1cc2c(cc1[N+](=O)[O-])CC(C(=O)c1ccc(OC)c(OC)c1OC)CC2` (racemic) yielded an IC50 greater than 250000 nM.
`COc1ccc2c(c1)CCC(C(=O)c1ccc(OC)c(OC)c1OC)C2` (racemic) was tested, and the IC50 was 170 nM.
Work on `COc1ccc(/C=C\c2cc(OC)c(OC)c(OC)c2)cc1OP(=O)(O)O` [FOSBRETABULIN DISODIUM] yielded an IC50 of 11 nM.

The compounds below were run on HMEC-1 (assay: Antiproliferative activity against human HMEC1 cells). Settings: not given.
Assay type: cell-based
In short: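 HMEC-1 microvascular endothelial cells plated at 20,000 cells/well in 48-well plates. 5-fold dilutions added after 24 h, then 4 days of growth. Cells trypsinized and counted by Coulter counter. IC50 is the concentration halving proliferation.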
With `COc1ccc(/C=C(\C)C(=O)c2cc(OC)c3c(c2)OCO3)cc1N` the IC50 was 2.3 nM.
